Assay results published in PMC7383501 (Diabetes, Obesity & Metabolism, 2020).

Experiments:
[1] = Single-dose study: serum pharmacokinetics of efpeglenatide; type: in vivo, human; details: T2D patients, serum ELISA; for tmax: median (min–max)
Outline: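 Single s.c. dose (2–100 μg/kg) in T2D patients. Serum concentration–time data were used to derive tmax, terminal t1/2, observed Cmax, AUC(0–last) and AUC(0–inf). Values are geometric mean (%CV of arithmetic mean); tmax is median (min, max). Dose proportionality was explored on log-transformed Cmax and AUC. The PK set comprised dosed patients with sufficient concentration data.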

[2] = Repeated-dose study: serum pharmacokinetics of efpeglenatide; type: in vivo, human; details: mean (SD); for Accumulation ratio: AUC0–τ last dose / AUC0–τ first dose; for PTR (peak‐to‐trough ratio): Cmax/Cmin
Outline: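 T2D patients on metformin received s.c. doses weekly (168 h interval, eight injections) or monthly (672 h interval, three injections). PK set, grouped by the most recent treatment received. Accumulation ratio was AUC0–τ of the last dose over AUC0–τ of the first dose. Peak-to-trough ratio was Cmax/Cmin. t1/2 was the terminal elimination half-life.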

patients with T2D [3] = experiment: Single-dose study: pharmacodynamics; type: in vivo, human; details: single dose 2–8 μg/kg
Outline: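 Pharmacodynamics were assessed from 24-hour glucose profiles, including fasting and postprandial plasma glucose, reported as absolute change from baseline. The PD set comprised all treated patients.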

patients with T2D [4] = experiment: Repeated-dose study: pharmacodynamics/efficacy; type: in vivo, human
Outline: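 Multiple-ascending-dose trial in adults with T2D on stable metformin: s.c. doses weekly (1, 2, 4 mg; 8 weeks) or monthly (8, 12, 16 mg; 9 weeks), placebo 3:1, no titration. Primary endpoint was HbA1c change from baseline to […]. Full analysis set by randomized treatment. LS means came from ANCOVA with cohort as main effect and baseline as covariate. Each dose was tested against placebo within its regimen, two-sided at 5%, unadjusted.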

patients with T2D [5] = experiment: Single-dose study: safety and tolerability; type: in vivo, human
Outline: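 Single ascending s.c. doses of 2–100 μg/kg or placebo (5:1) were given to T2D patients after a 14-day washout of glucose-lowering drugs. Safety assessments covered AE recording, vital signs, 12-lead ECG, clinical laboratory measures and physical examination. The safety set included all patients receiving any study drug.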

patients with T2D [6] = experiment: Repeated-dose study: safety and tolerability; type: in vivo, human
Outline: (§1)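 Adults aged 18–65 with T2D on stable metformin for ≥3 months, HbA1c 7–10%. Randomized 3:1 to s.c. test compound or placebo with no titration, in six cohorts of 12. Doses were 1, 2 or 4 mg weekly for 8 weeks, or 8, 12 or 16 mg monthly for 9 weeks; follow-up to week 13. Assessments covered AEs, vital signs, 12-lead ECG, clinical laboratory measures, immunogenicity and physical examination. Analysed in the safety set by treatment actually received.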

[7] = tested on: anti-efpeglenatide antibodies; experiment: Single-dose study: immunogenicity, bridging ELISA; type: in vivo, human; details: serum, pre-dose, days 28 and 49, follow-up
Outline: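 First-in-patient dose escalation in eight cohorts of six T2D patients: single s.c. injection of 2–100 μg/kg test compound or placebo (5:1). Patients were 18–75 years, BMI 25–40 kg/m², HbA1c 6–10%, with a 14-day washout of glucose-lowering drugs before dosing. Immunogenicity was a secondary objective.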

[8] = tested on: anti-efpeglenatide antibodies; experiment: Repeated-dose study: immunogenicity, bridging ELISA; type: in vivo, human; details: the four patients with antibodies at baseline
Outline: as §1

GLP‐1 receptor [9] = details: in vitro; compared with other GLP‐1RAs; cited from earlier work
GLP‐1 receptor [10] = details: in vitro; compared with other GLP‐1RAs; cited from earlier work; remark: listed apart in the source
[11] = single s.c. dose 2 μg/kg, geometric mean (%CV)
[12] = single s.c. dose 4 μg/kg, geometric mean (%CV)
[13] = single s.c. dose 8 μg/kg, geometric mean (%CV)
[14] = single s.c. dose 14 μg/kg, geometric mean (%CV)
[15] = single s.c. dose 20 μg/kg, geometric mean (%CV)
[16] = single s.c. dose 40 μg/kg, geometric mean (%CV)
[17] = single s.c. dose 60 μg/kg, geometric mean (%CV)
[18] = single s.c. dose 100 μg/kg, geometric mean (%CV)

efpeglenatide
AUC(0–last) [1, 11]: 2913 (19) ng h/mL | Cmax [1, 11]: 10.4 (11) ng/mL | tmax ([1]; single s.c. dose 2 μg/kg): 144.00 (72.06–216.76) h | AUC(0–inf) [1, 12]: 9060 (12) ng h/mL | AUC(0–last) [1, 12]: 7911 (12) ng h/mL | Cmax [1, 12]: 25.7 (16) ng/mL | t1/2 [1, 12]: 144 (10) h | tmax ([1]; single s.c. dose 4 μg/kg): 72.06 (72.00–216.80) h | Cmax [1, 13]: 45.1 (5) ng/mL | t1/2 [1, 13]: 147 (19) h | tmax ([1]; single s.c. dose 8 μg/kg): 72.06 (72.00–144.00) h | Cmax [1, 14]: 80.3 (28) ng/mL | t1/2 [1, 14]: 135 (8) h | tmax ([1]; single s.c. dose 14 μg/kg): 144.00 (72.00–216.76) h | Cmax [1, 15]: 102 (6) ng/mL | t1/2 [1, 15]: 147 (6) h | tmax ([1]; single s.c. dose 20 μg/kg): 144.00 (72.00–216.78) h | Cmax [1, 16]: 202 (14) ng/mL | t1/2 [1, 16]: 141 (10) h | tmax ([1]; single s.c. dose 40 μg/kg): 144.00 (72.00–216.78) h | Cmax [1, 17]: 349 (13) ng/mL | t1/2 [1, 17]: 154 (9) h | tmax ([1]; single s.c. dose 60 μg/kg): 72.00 (72.00–144.00) h | Cmax [1, 18]: 643 (12) ng/mL | t1/2 [1, 18]: 180 (12) h | tmax ([1]; single s.c. dose 100 μg/kg): 72.00 (72.00–216.90) h | Accumulation ratio ([2]; 1 mg once weekly s.c., τ 168 h): 3.49 (2.16) | PTR (peak‐to‐trough ratio) ([2]; 1 mg once weekly s.c.): 1.40 (0.49) | Accumulation ratio ([2]; 2 mg once weekly s.c., τ 168 h): 3.51 (0.68) | PTR (peak‐to‐trough ratio) ([2]; 2 mg once weekly s.c.): 1.42 (0.21) | Accumulation ratio ([2]; 4 mg once weekly s.c., τ 168 h): 3.71 (1.87) | PTR (peak‐to‐trough ratio) ([2]; 4 mg once weekly s.c.): 1.32 (0.12) | Accumulation ratio ([2]; 8 mg once monthly s.c., τ 672 h): 1.07 (0.10) | PTR (peak‐to‐trough ratio) ([2]; 8 mg once monthly s.c.): 10.35 (7.28) | PTR (peak‐to‐trough ratio) ([2]; 12 mg once monthly s.c.): 5.86 (1.10) | PTR (peak‐to‐trough ratio) ([2]; 16 mg once monthly s.c.): 12.94 (7.55) | changes in PPG (patients with T2D [3]): No notable changes | reductions in FPG from baseline over 2 weeks (patients with T2D [3]; compared with the higher doses, data not shown): smaller than those observed for the higher doses | LS mean change in HbA1c compared with placebo (patients with T2D [4]; 8 mg once monthly, day 57, P = 0.006): statistically significant LS mean decreases | LS mean change in HbA1c compared with placebo (patients with T2D [4]; 12 mg once monthly, day 57, P = 0.015): statistically significant LS mean decreases | LS mean change in HbA1c compared with placebo (patients with T2D [4]; 16 mg once monthly, day 57): not statistically significant | LS mean change in HbA1c compared with placebo (patients with T2D [4]; all once‐monthly dose groups (8, 12, 16 mg), day 29, P ≤0.047 for all, ANCOVA): significant decreases | LS mean change in HbA1c compared with placebo (patients with T2D [4]; each once‐weekly dose group (1, 2, 4 mg), day 29, P ≤0.003 for all, ANCOVA): Significant decreases | LS mean change in HbA1c compared with placebo (patients with T2D [4]; each once‐weekly dose group (1, 2, 4 mg), day 57, P ≤0.021 for all, ANCOVA): Significant decreases | deaths or serious AEs (patients with T2D [5]): no deaths or serious AEs | arrhythmia or ECG changes due to QTc prolongation or conduction disorders (patients with T2D [5]; 12‐lead ECG): no signs of arrhythmia or ECG changes | hypoglycaemia or pancreatitis reported as AEs (patients with T2D [5]; any treatment group): No incidences | dose-escalation stopping criteria (patients with T2D [6]; 16 mg once monthly cohort, more than three patients with moderate vomiting): reached the predefined stopping criteria for dose escalation | pancreatic injury (patients with T2D [6]; any patient receiving efpeglenatide, repeated-dose study): no cases of pancreatic injury | haematological, serum chemistry or urine analysis variables (patients with T2D [6]; any treatment group, repeated-dose study): no significant change from baseline | development of anti‐efpeglenatide antibodies [7]: No patient | treatment‐emergent or treatment‐induced antibodies [8]: none | dissociation from the GLP‐1 receptor (GLP‐1 receptor [9]): faster dissociation | receptor internalization (GLP‐1 receptor [10]): reduced receptor internalization
